This is an account of results in ChEMBL document CHEMBL4028832, “Design and synthesis of 1,2,3-triazolo-phenanthrene hybrids as cytotoxic agents” (Bioorg Med Chem Lett, 2017).

The subject of assay [1] is MDA-MB-453. The assay is described as follows: Cytotoxicity against human MDA-MB-453 cells after 48 hrs by MTT assay. Format: functional, cell-based. The note with it: MDA-MB-453, 48 h. An outline of the steps:
(§1)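 The human cancer lines and mouse 4T1 breast cells were treated with compound for 48 h and assessed by MTT assay. IC50 is the concentration giving 50% inhibition. 5-Fluorouracil served as the MTT standard.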

In assay [2] the test system is 4T1. The assay is described as follows: Cytotoxicity against mouse 4T1 cells after 48 hrs by MTT assay. Format: functional, cell-based. To be noted: 4T1, 48 h. An outline of the steps: as §1
On the technique in general: Formazan colour is commonly taken as a measure of viable cells.

Assay [3] concerns PC-3. As to the kind of experiment: Cytotoxicity against human PC3 cells after 48 hrs by MTT assay. It counts as functional, cell-based. The note with it: PC-3, 48 h. An outline of the steps: as §1
For assay [4], the system named is HGC-27. As to the kind of experiment: Cytotoxicity against human HGC27 cells after 48 hrs by MTT assay. To be noted: HGC-27, 48 h. It counts as functional, cell-based. An outline of the steps: as §1
Assay [5] has as its system BT-549. As to the kind of experiment: Cytotoxicity against human BT549 cells after 48 hrs by MTT assay. Format: functional, cell-based. The note with it: BT-549, 48 h. The gist of the method:
as §1

Assay [6] relates to HeLa. As to the kind of experiment: Cytotoxicity against human HeLa cells after 48 hrs by MTT assay. It counts as functional, cell-based. An outline of the steps:
as §1

For assay [7], the system named is DU-145. The assay is described as follows: Cytotoxicity against human DU145 cells after 48 hrs by MTT assay. Format: functional, cell-based. To be noted: DU-145, 48 h. The gist of the method:
as §1

The subject of assay [8] is MDA-MB-231. As to the kind of experiment: Cytotoxicity against human MDA-MB-231 cells after 48 hrs by MTT assay. It counts as functional, cell-based. To be noted: MDA-MB-231, 48 h. The gist of the method: as §1
Assay [9] has as its system A549. The assay is described as follows: Cytotoxicity against human A549 cells after 48 hrs by MTT assay. Format: functional, cell-based. The note with it: A549, 48 h. An outline of the steps:
as §1

For assay [10], the species on record is Bos taurus. As to the kind of experiment: Binding affinity to calf thymus DNA assessed as increase in viscosity at 5 uM by Rolling-ball viscometric method.

pIC50: −log10 of the molar value. Activity calls are given as the source filed them. The rule behind the calls is not given here.

For orientation: pIC50 means the IC50 on a negative log10 scale, so that one unit is a factor of ten. Turning to `COc1cc2cc(Cn3cc(CN4C(=O)c5ccc(C)cc5C4=O)nn3)c3cc(OC)c(OC)cc3c2cc1OC`, the pIC50 in assay [1] is 5.19; in [2], 5.00; in assay [3], 5.15; in [4] it was 5.46; in assay [5], 5.41; in [6], 5.57. Further, the pIC50 was 5.73 in [7], 5.34 in assay [8] and 4.91 in [9]. For the same molecule, the result in assay [10] was Active.
As to `COc1cc2cc(Cn3cc(COc4c(Br)cccc4Br)nn3)c3cc(OC)c(OC)cc3c2cc1OC`, the pIC50 in [1] was below 4.70; in [2], 5.13; in assay [3] it was 4.85; in assay [4], 5.44; in assay [5], below 4.70; in assay [6] it was 5.29. In addition, the negative-log IC50 (pIC50) in [7], in assay [8] and in [9] was below 4.70 throughout.
For `COc1cc2cc(Cn3cc(CCO)nn3)c3cc(OC)c(OC)cc3c2cc1OC`, the pIC50 in [1] is below 4.70; in assay [2], below 4.70; in assay [3] it was below 4.70; in assay [4], 4.85; in assay [5], below 4.70; in [6] it was 4.76. The pIC50 in [7], in assay [8] and in [9] was below 4.70 each time.
For `COc1cc2cc(Cn3cc(COc4ccc(-c5ccccc5)cc4)nn3)c3cc(OC)c(OC)cc3c2cc1OC`, the pIC50 in [1] is below 4.70; in assay [2] it was 4.97; in assay [3] it was 4.90; in [4] it was below 4.70; in [5], below 4.70; in assay [6], below 4.70. In addition, the pIC50 in assay [7], in [8] and in assay [9] was below 4.70 each time.
With `COc1cc2cc(Cn3cc(COc4ccc5c(c4)OCO5)nn3)c3cc(OC)c(OC)cc3c2cc1OC`, the pIC50 was 4.72 in assay [1]; 5.19 in assay [2]; 4.88 in assay [3]; 5.02 in [4]; 4.74 in assay [5]; below 4.70 in assay [6]. Moreover, the pIC50 in [7] is 4.78; in [8] it was 4.90; in assay [9], 4.84.
On to `COc1cc2cc(Cn3cc(COc4ccc(OCc5ccccc5)cc4)nn3)c3cc(OC)c(OC)cc3c2cc1OC`, for which the pIC50 in [1] is below 4.70; in assay [2], 5.03; in assay [3], below 4.70; in assay [4], 5.02; in assay [5], 4.84; in [6], 4.68. Besides, the pIC50 in assay [7], in assay [8] and in assay [9] was below 4.70 each time.
With `C=CCc1ccc(OCc2cn(Cc3cc4cc(OC)c(OC)cc4c4cc(OC)c(OC)cc34)nn2)c(OC)c1`, the pIC50 in assay [1] is below 4.70; in assay [2], 5.14; in assay [3], below 4.70; in [4] it was 5.12; in assay [5] it was below 4.70; in assay [6], 5.15. For the same molecule, the pIC50 in [7], in assay [8] and in [9] was below 4.70 each time.
In the case of `COc1cc2cc(Cn3cc(COc4ccc(Br)cc4)nn3)c3cc(OC)c(OC)cc3c2cc1OC`, the negative logarithm of the IC50 (pIC50) in assay [1] is below 4.70; in assay [2], below 4.70; in assay [3], below 4.70; in assay [4] it was 5.41; in assay [5], below 4.70; in assay [6] it was 5.42. Further, the pIC50 in assay [7], in assay [8] and in assay [9] was below 4.70 throughout.
Consider `COc1cc2cc(Cn3cc(CN4CCCc5ccccc54)nn3)c3cc(OC)c(OC)cc3c2cc1OC`, for which the pIC50 is below 4.70 in assay [1]; below 4.70 in assay [2]; 4.86 in [3]; below 4.70 in [4]; below 4.70 in assay [5]; below 4.70 in assay [6]. The pIC50 in assay [7], in assay [8] and in assay [9] was below 4.70 each time.
Regarding `COc1cc2cc(Cn3cc(COc4ccccc4OC)nn3)c3cc(OC)c(OC)cc3c2cc1OC`, the pIC50 was below 4.70 in assay [1]; below 4.70 in [2]; below 4.70 in assay [3]; 5.04 in assay [4]; below 4.70 in assay [5]; 4.95 in [6]. Further, the pIC50 in [7], in [8] and in [9] was below 4.70 in each case.
Turning to `COc1cc2cc(Cn3cc(CO)nn3)c3cc(OC)c(OC)cc3c2cc1OC`, the pIC50 in [1] is 4.87; in assay [2], below 4.70; in assay [3] it was below 4.70; in assay [4], below 4.70; in [5], 5.09; in assay [6] it was 4.74. The pIC50 was below 4.70 in assay [7], 5.17 in assay [8] and below 4.70 in assay [9].
On to `COc1cc2cc(Cn3cc(COc4c(C)cc(C)cc4C)nn3)c3cc(OC)c(OC)cc3c2cc1OC`, for which the pIC50 in [1] is 4.90; in assay [2], 5.21; in assay [3], below 4.70; in [4], below 4.70; in assay [5] it was 4.91; in [6], 4.75. Besides, the pIC50 in [7], in [8] and in assay [9] was below 4.70 in each case.
For the molecule `O=c1[nH]cc(F)c(=O)[nH]1` [FLUOROURACIL], the pIC50 in [3] was 5.92; in [4] it was 4.83; in [6], 5.73; in [7], 5.66; in [8], 5.36; in assay [9], 5.80.
Turning to `COc1cc2cc(Cn3cc(CN4C(=O)c5ccccc5C4=O)nn3)c3cc(OC)c(OC)cc3c2cc1OC`, the pIC50 was below 4.70 in assay [1]; 4.95 in assay [2]; 5.12 in assay [3]; 5.12 in assay [4]; below 4.70 in assay [5]; 4.90 in assay [6]. Besides, the pIC50 in [7] was 5.59; in assay [8] it was 4.93; in assay [9], below 4.70.
`COc1ccc2c3c(c4cc(OC)c(OC)cc4c2c1)C[C@H]1CCCN1C3` [(-)-ANTOFINE] had a pIC50 in [8] of 7.92.
On to `COc1cc2cc(Cn3cc(COc4cc(OC)c(OC)c(OC)c4)nn3)c3cc(OC)c(OC)cc3c2cc1OC`, for which the pIC50 in assay [1] was below 4.70; in [2] it was below 4.70; in [3] it was below 4.70; in assay [4] it was 4.83; in assay [5], below 4.70; in assay [6], below 4.70. For the same molecule, the pIC50 was below 4.70 in assay [7], 4.72 in [8] and below 4.70 in assay [9].
